Results from different studies.
Ephx2: Bifunctional epoxide hydrolase 2 (Ephx2, Rattus norvegicus, UniProt P80299)
Dihydrofolate reductase: Dihydrofolate reductase (Mycobacterium avium, UniProt O30463)

| Compound | target | test | endpoint | value |
| --- | --- | --- | --- | --- |
| CC[C@H](NC(=O)[C@H](CS(=O)(=O)CC1CC1)N[C@@H](c1ccc(F)cc1)C(F)(F)F)C(=O)C(=O)NC1CC1 | Dipeptidyl peptidase 1 (Ctsc, Mus musculus, UniProt P97821) | enzyme activity, inhibitor, fluorescence | IC50 | 18000 nM |
| O=C(Nc1ccc(-c2ccnc3ccccc23)cc1)C1CCN(S(=O)(=O)c2ccccc2Cl)CC1 | Ephx2 | enzyme activity, inhibitor, fluorescence | IC50 | 0.7 nM |
| CN1Cc2c(N)cccc2C(=O)N1C1CCC(=O)NC1=O (stereo not shown) | Cereblon/Ikaros (Homo sapiens, UniProt Q13422+Q96SW2) | protein level, degrader, luciferase | DC50 | 67.2 nM |
| O=C(C=Cc1ccccc1)Nc1cc(-c2ccnc(N3CCC(O)CC3)c2)ccn1 | Estrogen receptor (ESR1, Homo sapiens, UniProt P03372) | binding, SPR | Kd | 1280 nM |
| Nc1nc(N)c(OCCCOc2ccccc2CCC(=O)O)c(-c2ccc(C(F)(F)F)cc2)n1 | Dihydrofolate reductase | enzyme activity, inhibitor | IC50 | 67 nM |
| O=c1cc(-c2ccc(O)cc2)oc2c([C@@H]3OC[C@H](O)[C@H](O)[C@H]3O)c(O)c([C@@H]3O[C@H](CO)[C@@H](O)[C@H](O)[C@H]3O)c(O)c12 | Calcium/calmodulin-dependent protein kinase type II subunit beta (CAMK2B, Homo sapiens, UniProt Q13554) | enzyme activity, inhibitor | IC50 | 157000 nM |
| O=C(Nc1ccc(-c2ccc3cccnc3c2)cc1)C1CCN(S(=O)(=O)c2ccccc2Cl)CC1 | Ephx2 | enzyme activity, inhibitor, fluorescence | IC50 | 8.1 nM |
| O=C1CC[C@H](N2Cc3cc(N4CCN(CC5CCN(c6ccc([C@@H]7c8ccc(O)cc8CC[C@@H]7c7ccccc7)cc6)CC5)CC4)ccc3C2=O)C(=O)N1 | Glucocorticoid receptor (NR3C1, Homo sapiens, UniProt P04150) | ligand displacement, radioligand | IC50 | 83 nM |
| Cc1cc([C@@H](C)Nc2ccccc2C(=O)O)c2nc(N3CCC(F)(F)CC3)c(C#N)c(=O)n2c1 | Phosphatidylinositol 3-kinase catalytic subunit type 3 (PIK3C3, Homo sapiens, UniProt Q8NEB9) | enzyme activity, inhibitor, ADP detection | IC50 | > 10000 nM |
| CCCOc1nc(N)nc(N)c1OCCCOc1ccccc1CCC(=O)O | Dihydrofolate reductase | enzyme activity, inhibitor | IC50 | > 5000 nM |
